{"source": "ChEMBL document CHEMBL1649560", "about": "“Beta-lactamase-mediated beta-lactam resistance in Campylobacter species: prevalence of Cj0299 (bla OXA-61) and evidence for a novel beta-Lactamase in C. jejuni” (2009)", "type_in_all_cases": "functional", "key": {"Campylobacter jejuni [1]": {"system": "Campylobacter jejuni", "experiment": "Antibacterial activity against bla gene-negative and nitrocefin reaction-positive beta-lactamase harboring Campylobacter jejuni isolate P854 by NCCLS agar doubling dilution method in presence of clavulanic acid", "outline": "(§1)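 MICs of β-lactams by agar doubling dilution following the NCCLS (CLSI) Campylobacter Working Group procedure, with C. jejuni NCTC 11168 and C. coli NCTC 11366 as controls. Isolates were from UK poultry flocks. β-Lactamase status was set by Cj0299 PCR (281-bp amplimer) and by a nitrocefin colour change of sonicated lysate within 5 min, or within 30 min on repeat.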"}, "Campylobacter jejuni [2]": {"system": "Campylobacter jejuni", "experiment": "Antibacterial activity against bla gene-positive and nitrocefin reaction-positive beta-lactamase harboring Campylobacter jejuni isolate P1618 by NCCLS agar doubling dilution method in presence of clavulanic acid", "outline": "as §1"}, "Campylobacter jejuni [3]": {"system": "Campylobacter jejuni", "experiment": "Antibacterial activity against bla gene-positive and nitrocefin reaction-positive beta-lactamase harboring Campylobacter jejuni isolate P316 by NCCLS agar doubling dilution method in presence of clavulanic acid", "outline": "(§2)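 MICs by agar doubling dilution per the NCCLS (now CLSI) Campylobacter Working Group method. Isolates came from UK chicken flocks (feces, ceca or farm environment), 2000–2006. C. jejuni NCTC 11168 and C. coli NCTC 11366 served as control strains. The ampicillin resistance cutoff was 8 μg/ml; BSAC/CLSI Enterobacteriaceae guidelines were used for other agents.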"}, "Campylobacter jejuni [4]": {"system": "Campylobacter jejuni", "experiment": "Antibacterial activity against bla gene-negative and nitrocefin reaction-negative beta-lactamase harboring Campylobacter jejuni isolate P1962 by NCCLS agar doubling dilution method in presence of clavulanic acid", "outline": "as §1"}, "Campylobacter jejuni [5]": {"system": "Campylobacter jejuni", "experiment": "Antibacterial activity against bla gene-positive and nitrocefin reaction-positive beta-lactamase harboring Campylobacter jejuni isolate P338 by NCCLS agar doubling dilution method in presence of clavulanic acid", "outline": "as §2"}, "Campylobacter coli [6]": {"system": "Campylobacter coli", "experiment": "Antibacterial activity against Campylobacter coli by NCCLS agar doubling dilution method in presence of clavulanic acid", "outline": "(§3)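 MICs by agar doubling dilution following the NCCLS (CLSI) Campylobacter Working Group procedure, applied to ampicillin- and amoxicillin-resistant isolates from UK chicken flocks (2000–2006). C. jejuni NCTC 11168 and C. coli NCTC 11366 served as control strains. Resistance was called at an ampicillin cutoff of 8 μg/ml. Other agents were judged against Enterobacteriaceae guidelines (BSAC, CLSI).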"}, "Campylobacter jejuni [7]": {"system": "Campylobacter jejuni", "experiment": "Antibacterial activity against bla gene-positive and nitrocefin reaction-positive beta-lactamase harboring Campylobacter jejuni isolate P305 by NCCLS agar doubling dilution method in presence of clavulanic acid", "outline": "as §2"}, "Campylobacter jejuni [8]": {"system": "Campylobacter jejuni", "experiment": "Antibacterial activity against bla gene-negative and nitrocefin reaction-negative beta-lactamase harboring Campylobacter jejuni isolate P850 by NCCLS agar doubling dilution method in presence of clavulanic acid", "outline": "as §1"}, "Campylobacter jejuni [9]": {"system": "Campylobacter jejuni", "experiment": "Antibacterial activity against bla gene-positive and nitrocefin reaction-positive beta-lactamase harboring Campylobacter jejuni isolate P790 by NCCLS agar doubling dilution method in presence of clavulanic acid", "outline": "as §2"}, "Campylobacter jejuni [10]": {"system": "Campylobacter jejuni", "experiment": "Antibacterial activity against Campylobacter jejuni by NCCLS agar doubling dilution method", "outline": "as §3"}, "Campylobacter jejuni [11]": {"system": "Campylobacter jejuni", "experiment": "Antibacterial activity against Campylobacter jejuni isolate P338 harboring blaOXA-61::cat gene by NCCLS agar doubling dilution method in presence of clavulanic acid", "outline": "(§4)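 Agar doubling dilution MICs (NCCLS/CLSI Campylobacter Working Group method) against Cj0299-inactivated mutants. Mutants were made by transforming the C. jejuni isolate with pCI and selecting on Mueller-Hinton agar with 10 μg/ml chloramphenicol for 3–5 days. Chromosomal insertion was confirmed by PCR with Cj0299 and cat primers.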"}, "Campylobacter jejuni [12]": {"system": "Campylobacter jejuni", "experiment": "Antibacterial activity against bla gene-positive and nitrocefin reaction-positive beta-lactamase harboring Campylobacter jejuni isolate P1730 by NCCLS agar doubling dilution method in presence of clavulanic acid", "outline": "as §2"}, "Campylobacter coli [13]": {"system": "Campylobacter coli", "experiment": "Antibacterial activity against bla gene-positive and nitrocefin reaction-positive beta-lactamase harboring Campylobacter coli isolate P321 by NCCLS agar doubling dilution method in presence of clavulanic acid", "outline": "as §1"}, "Campylobacter jejuni [14]": {"system": "Campylobacter jejuni", "experiment": "Antibacterial activity against bla gene-negative and nitrocefin reaction-positive beta-lactamase harboring Campylobacter jejuni isolate P843 by NCCLS agar doubling dilution method in presence of clavulanic acid", "outline": "as §1"}, "Campylobacter coli [15]": {"system": "Campylobacter coli", "experiment": "Antibacterial activity against bla gene-positive and nitrocefin reaction-positive beta-lactamase harboring Campylobacter coli isolate P1826 by NCCLS agar doubling dilution method in presence of clavulanic acid", "outline": "as §1"}, "Campylobacter jejuni [16]": {"system": "Campylobacter jejuni", "experiment": "Antibacterial activity against bla gene-positive and nitrocefin reaction-negative beta-lactamase harboring Campylobacter jejuni isolate P1699 by NCCLS agar doubling dilution method in presence of clavulanic acid", "outline": "as §1"}, "Campylobacter jejuni [17]": {"system": "Campylobacter jejuni", "experiment": "Antibacterial activity against bla gene-positive and nitrocefin reaction-negative beta-lactamase harboring Campylobacter jejuni isolate NCTC 11168 by NCCLS agar doubling dilution method in presence of clavulanic acid", "outline": "as §1"}, "Campylobacter coli [18]": {"system": "Campylobacter coli", "experiment": "Antibacterial activity against Campylobacter coli by NCCLS agar doubling dilution method", "outline": "as §3"}, "Campylobacter jejuni [19]": {"system": "Campylobacter jejuni", "experiment": "Antibacterial activity against Campylobacter jejuni isolate P1093 harboring blaOXA-61::cat gene by NCCLS agar doubling dilution method in presence of clavulanic acid", "outline": "as §4"}, "Campylobacter jejuni [20]": {"system": "Campylobacter jejuni", "experiment": "Antibacterial activity against bla gene-positive and nitrocefin reaction-positive beta-lactamase harboring Campylobacter jejuni isolate P285 by NCCLS agar doubling dilution method in presence of clavulanic acid", "outline": "as §2"}, "Campylobacter jejuni [21]": {"system": "Campylobacter jejuni", "experiment": "Antibacterial activity against bla gene-positive and nitrocefin reaction-negative beta-lactamase harboring Campylobacter jejuni isolate P1698 by NCCLS agar doubling dilution method in presence of clavulanic acid", "outline": "as §1"}, "Campylobacter jejuni [22]": {"system": "Campylobacter jejuni", "experiment": "Antibacterial activity against bla gene-negative and nitrocefin reaction-negative beta-lactamase harboring Campylobacter jejuni isolate P835 by NCCLS agar doubling dilution method in presence of clavulanic acid", "outline": "as §1"}, "Campylobacter jejuni [23]": {"system": "Campylobacter jejuni", "experiment": "Antibacterial activity against bla gene-positive and nitrocefin reaction-positive beta-lactamase harboring Campylobacter jejuni isolate P1650 by NCCLS agar doubling dilution method in presence of clavulanic acid", "outline": "as §2"}, "Campylobacter jejuni [24]": {"system": "Campylobacter jejuni", "experiment": "Antibacterial activity against bla gene-positive and nitrocefin reaction-positive beta-lactamase harboring Campylobacter jejuni isolate P1093 by NCCLS agar doubling dilution method in presence of clavulanic acid", "outline": "as §1"}, "Campylobacter jejuni [25]": {"system": "Campylobacter jejuni", "experiment": "Antibacterial activity against Campylobacter jejuni isolate P270 harboring blaOXA-61::cat gene by NCCLS agar doubling dilution method in presence of clavulanic acid"}, "Campylobacter coli [26]": {"system": "Campylobacter coli", "experiment": "Antibacterial activity against bla-positive and beta-lactamase-weakly positive Campylobacter coli isolate P1627 by NCCLS agar doubling dilution method in presence of clavulanic acid", "outline": "as §3"}, "Campylobacter jejuni [27]": {"system": "Campylobacter jejuni", "experiment": "Antibacterial activity against bla gene-positive and nitrocefin reaction-positive beta-lactamase harboring Campylobacter jejuni isolate P286 by NCCLS agar doubling dilution method in presence of clavulanic acid", "outline": "as §2"}, "Campylobacter jejuni [28]": {"system": "Campylobacter jejuni", "experiment": "Antibacterial activity against Campylobacter jejuni by NCCLS agar doubling dilution method in presence of clavulanic acid", "outline": "as §3"}}, "data": [{"smiles": "O=C(O)[C@H]1/C(=C/CO)O[C@@H]2CC(=O)N21", "note": "[CLAVULANIC ACID]", "values": [{"measurement": "MIC", "setting": "Campylobacter jejuni [1]", "value": 4, "unit": "µg/mL"}, {"measurement": "MIC", "setting": "Campylobacter jejuni [2]", "value": 2, "unit": "µg/mL"}, {"measurement": "MIC", "setting": "Campylobacter jejuni [3]", "value": 8, "unit": "µg/mL"}, {"measurement": "MIC", "setting": "Campylobacter jejuni [4]", "value": 0.5, "unit": "µg/mL"}, {"measurement": "MIC", "setting": "Campylobacter jejuni [5]", "value": 8, "unit": "µg/mL"}, {"measurement": "MIC50", "setting": "Campylobacter coli [6]", "value": 16, "unit": "µg/mL"}, {"measurement": "MIC90", "setting": "Campylobacter coli [6]", "value": 32, "unit": "µg/mL"}, {"measurement": "MIC", "setting": "Campylobacter jejuni [7]", "value": 8, "unit": "µg/mL"}, {"measurement": "MIC", "setting": "Campylobacter jejuni [8]", "value": 4, "unit": "µg/mL"}, {"measurement": "MIC", "setting": "Campylobacter jejuni [9]", "value": 16, "unit": "µg/mL"}, {"measurement": "MIC50", "setting": "Campylobacter jejuni [10]", "value": 4, "unit": "µg/mL"}, {"measurement": "MIC90", "setting": "Campylobacter jejuni [10]", "value": 8, "unit": "µg/mL"}, {"measurement": "MIC", "setting": "Campylobacter jejuni [11]", "value": 1, "unit": "µg/mL"}, {"measurement": "MIC", "setting": "Campylobacter jejuni [12]", "value": 8, "unit": "µg/mL"}, {"measurement": "MIC", "setting": "Campylobacter coli [13]", "value": 8, "unit": "µg/mL"}, {"measurement": "MIC", "setting": "Campylobacter jejuni [14]", "value": 4, "unit": "µg/mL"}, {"measurement": "MIC", "setting": "Campylobacter coli [15]", "value": 8, "unit": "µg/mL"}, {"measurement": "MIC", "setting": "Campylobacter jejuni [16]", "value": 4, "unit": "µg/mL"}, {"measurement": "MIC", "setting": "Campylobacter jejuni [17]", "value": 1, "unit": "µg/mL"}, {"measurement": "MIC50", "setting": "Campylobacter coli [18]", "value": 16, "unit": "µg/mL"}, {"measurement": "MIC90", "setting": "Campylobacter coli [18]", "value": 32, "unit": "µg/mL"}, {"measurement": "MIC", "setting": "Campylobacter jejuni [19]", "value": 0.5, "unit": "µg/mL"}, {"measurement": "MIC", "setting": "Campylobacter jejuni [20]", "value": 8, "unit": "µg/mL"}, {"measurement": "MIC", "setting": "Campylobacter jejuni [21]", "value": 1, "unit": "µg/mL"}, {"measurement": "MIC", "setting": "Campylobacter jejuni [22]", "value": 0.5, "unit": "µg/mL"}, {"measurement": "MIC", "setting": "Campylobacter jejuni [23]", "value": 4, "unit": "µg/mL"}, {"measurement": "MIC", "setting": "Campylobacter jejuni [24]", "value": 32, "unit": "µg/mL"}, {"measurement": "MIC", "setting": "Campylobacter jejuni [25]", "value": 0.25, "unit": "µg/mL"}, {"measurement": "MIC", "setting": "Campylobacter coli [26]", "value": 4, "unit": "µg/mL"}, {"measurement": "MIC", "setting": "Campylobacter jejuni [27]", "value": 8, "unit": "µg/mL"}, {"measurement": "MIC50", "setting": "Campylobacter jejuni [28]", "value": 4, "unit": "µg/mL"}, {"measurement": "MIC90", "setting": "Campylobacter jejuni [28]", "value": 8, "unit": "µg/mL"}]}]}
